Publication PMC6737205 (International Journal of Nanomedicine, 2019)

Assays:
Design in all cases: species or system mouse
Settings in all cases: S180 mice, oral, RGDV-gemcitabine 8.4 μmol/kg/day, gemcitabine 84 μmol/kg/day, every 3 days for 12 days, n=12
[1] = In vivo serum Cr assay
How it was run: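 Creatinine was measured with an enzymatic kit on serum from S180 tumour-bearing mice, with blood spun at 1000 rpm, 4°C, 10 mins. Serum plus enzyme solution A was incubated at 37°C for 5 mins and read at 546 nm (A1). After a further 30 mins at 37°C, enzyme solution B was added, incubated 5 mins, and read again at 546 nm (A2). Cr was calculated from the two readings.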

[2] = In vivo serum AST/GOT assay
[3] = In vivo serum ALT/GPT assay
How it was run: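 Serum came from male ICR mice bearing subcutaneous S180 tumours (1×10^7 cells, right armpit). Blood was taken 3 hrs after the last oral dose, with saline 10 mL/kg/day as vehicle, and spun at 1000 rpm, 4°C, 10 mins. Serum was incubated with kit matrix at 37°C for 30 mins, then dinitrophenylhydrazine at 37°C for 20 mins, then 0.4 M NaOH. Read at 510 nm; ALT from a standard curve.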

[4] = In vivo serum BUN assay
How it was run: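 BUN was measured by a kit immunoassay on serum from S180 tumour-bearing mice, with blood spun at 3000 rpm, 4°C, 10 mins. Serum was incubated with anti-BUN antibody and streptavidin-HRP at 37°C for 60 mins, then washed 5 times. Chromogen was added at 37°C for 15 mins in the dark, then stop solution. Read at 450 nm within 15 mins; BUN from a standard curve.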

In the case of `Nc1ccn([C@@H]2O[C@H](CO)[C@@H](O)C2(F)F)c(=O)n1` [gemcitabine], the “serum Cr compared with NS-treated mice” value [1] is reported as “significantly higher than those of NS-treated mice”, the “serum AST/GOT compared with NS-treated mice” value [2] is reported as “significantly higher than those of NS-treated mice” and the “serum ALT/GPT compared with NS-treated mice” value [3] is reported as “significantly higher than those of NS-treated mice”. The “serum BUN compared with NS-treated mice” value [4] was “significantly higher than those of NS-treated mice”.
